Consider 22 molecules from ChEMBL document CHEMBL1125713, “Synthesis and antiarrhythmic activity of cis-2,6-dimethyl-alpha,alpha-diaryl-1-piperidinebutanols” (1991).

Some results are limits rather than exact numbers.

The subject of test [1] is Canis familiaris. As to the kind of experiment: Antiarrhythmic effect in coronary artery ligated dogs model at a dose of 5 mg/kg, value noted at end dose. The format is functional, Canis lupus familiaris, Heart. In a few lines:
(§1)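 Coronary-ligated dogs with ventricular arrhythmias. Dosing was 5 mg/kg in 10–20 mL isotonic saline, given as an iv infusion over 5 min. Limb lead II ECG was monitored continuously for up to 6 h. Percent normal sinus beats was scored at control, end of dose, 20 min and 1 h. Values are mean ± SEM for three or more animals, mean ± SD for two.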

Test [2] is filed under the species Canis familiaris. As to the kind of experiment: Compound was evaluated for the activity rating. Type of test: functional, Canis lupus familiaris. The gist of the method: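 In ligated dogs given 5 mg/kg iv over 5 min, group % normal beats was plotted at end of dose, 20 min and 1 h. The area under this curve minus the control area was divided by the same area for an ideal response (100% normal beats for the whole hour), then multiplied by 100.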

Test [3] deals with Canis familiaris. Briefly: Antiarrhythmic effect in coronary artery ligated dog model at a dose of 5 mg/kg, administered intravenously and value noted at 1 hr. Type of test: functional, Canis lupus familiaris, Heart. To be noted: route intravenous. The gist of the method:
as §1

Test [4] relates to Canis familiaris. Briefly: Antiarrhythmic effect in coronary artery ligated dogs model at a dose of 5 mg/kg, administered intravenously and value noted at 20 min. Type of test: functional, Canis lupus familiaris, Heart. To be noted: route intravenous. The gist of the method: as §1
Test [5] concerns Canis familiaris. As to the kind of experiment: Compound was evaluated for the heart rate effect in normal dogs at a dose of 5 mg/kg, administered intravenously and value noted at end dose. Type of test: functional, Canis lupus familiaris. To be noted: route intravenous. In a few lines: (§2)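 Conscious normal dogs, trained and sling-restrained, received the same iv dosing: 5 mg/kg infused over 5 min. Heart rate came from continuous limb lead II ECG at control, end of dose, 20 min and 1 h. Values are mean ± SD for two dogs.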

Test [6] deals with Canis familiaris. As to the kind of experiment: Compound was evaluated for the heart rate effect in normal dogs at a dose of 5 mg/kg, administered intravenously and value noted at 1h. Type of test: functional, Canis lupus familiaris. To be noted: route intravenous. In a few lines:
as §2

The test system of test [7] is Canis familiaris. As to the kind of experiment: Compound was evaluated for the heart rate effect in normal dogs at a dose of 5 mg/kg, administered intravenously and value noted at 20 min. Type of test: functional, Canis lupus familiaris. To be noted: route intravenous. The gist of the method:
as §2

The species entered for test [8] is Canis familiaris. Briefly: Compound was evaluated for the duration of sustained effect. Type of test: functional, Canis lupus familiaris. The gist of the method: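 Normal dogs received 5 mg/kg iv over 5 min, with heart rate tracked by continuous ECG. Dogs above 140 beats/min were followed until the rate fell to 140. The sustained effect was rated long (>2 h), moderate (0.5–2 h) or short (<0.5 h).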

The species named for test [9] is Canis familiaris. As to the kind of experiment: Compound was evaluated for the degree of tachycardia; 160-199. The format is functional, Canis lupus familiaris. The gist of the method:
(§3)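 Conscious normal dogs received 5 mg/kg iv over 5 min, with heart rate from limb lead II ECG. Tachycardia was graded as severe (≥200 beats/min), moderate (160–199), slight (<160 after a rise of ≥20) or none (change <20 beats/min).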

Test [10] is filed under the species Canis familiaris. Briefly: Compound was evaluated for the degree of tachycardia. Type of test: functional, Canis lupus familiaris. The gist of the method:
as §3

Turning to `CC1CCCC(C)N1CCCC(O)c1ccccc1.Cl` (stereo not drawn), the results for the Normal beats in the test on Canis familiaris [1], in the test with Canis familiaris [3] and in the test on Canis familiaris [4] were 99%, 10% and 45%, respectively. For the same molecule, in the test listed under Canis familiaris [2], the Activity rating is reported as 35.
As to `Cl.OC(CCCN1CCCCC1)(c1ccccc1)c1ccccc1` [DIPHENIDOL HYDROCHLORIDE], the Heart rate is listed as 200 beats min-1 with Canis familiaris [5], 142 beats min-1 in the test on Canis familiaris [6], 155 beats min-1 in the test on Canis familiaris [7] and 160 beats min-1 in the test listed under Canis familiaris [9]. In addition, the Normal beats in the test on Canis familiaris [1] was 90%; in the test with Canis familiaris [3] it was 34%; with Canis familiaris [4] it was 54%. Besides, the Duration in the test filed under Canis familiaris [8] is above 2 h. Besides, the Activity rating in the test listed under Canis familiaris [2] is on record as 39.
With `CC1CCCC(C)N1CC(O)(c1ccccc1)c1ccccc1` (stereo not drawn), the values for the Heart rate in the test with Canis familiaris [5], with Canis familiaris [6] and with Canis familiaris [7] were 115 beats min-1, 96 beats min-1 and 92 beats min-1, respectively. The results for the Normal beats in the test with Canis familiaris [1], in the test with Canis familiaris [3] and with Canis familiaris [4] were 56%, 16% and 16%, respectively. This molecule displayed an Activity rating in the test listed under Canis familiaris [2] of 15.
With `CC(=O)NCC(CCCN1C(C)CCCC1C)(c1ccccc1)c1ccccc1.Cl` (stereo not drawn), the Normal beats came out at 95% in the test on Canis familiaris [1], 53% in the test on Canis familiaris [3] and 71% in the test with Canis familiaris [4]. In the test listed under Canis familiaris [2], the Activity rating is recorded as 62.
Consider `CC(=O)NCC(CCN1C(C)CCCC1C)(c1ccccc1)c1ccccc1` (stereo not drawn), for which the Heart rate in the test with Canis familiaris [5] is on record as 141 beats min-1; in the test listed under Canis familiaris [10] it was below 160 beats min-1; in the test on Canis familiaris [6] it was 103 beats min-1; in the test on Canis familiaris [7] it was 119 beats min-1. Also, the Normal beats amounted to 82% with Canis familiaris [1], 49% with Canis familiaris [3] and 62% in the test with Canis familiaris [4]. In the test filed under Canis familiaris [8], the Duration is below 0.5 h. In the test listed under Canis familiaris [2], this molecule came in with an Activity rating of 53.
As for `CC1CCC(C)N1CCCCC(O)(c1ccccc1)c1ccccn1` (stereo not drawn), the Normal beats came out at 88% with Canis familiaris [1], 43% in the test on Canis familiaris [3] and 52% with Canis familiaris [4]. This molecule yielded an Activity rating in the test filed under Canis familiaris [2] of 42.
`CC1CCCC(C)N1CCC(C(N)=O)(c1ccccc1)c1ccccc1.Cl` (stereo not drawn): the figures for the Normal beats in the test on Canis familiaris [1], in the test with Canis familiaris [3] and in the test on Canis familiaris [4] were 64%, 83% and 51%, respectively. In the test filed under Canis familiaris [2], this molecule displayed an Activity rating of 39.
In the case of `CC1CCCC(C)N1CCCC(O)(c1ccccc1)c1ccccc1.Cl` (stereo not drawn), the Heart rate in the test with Canis familiaris [5] is given as 187 beats min-1; in the test with Canis familiaris [6], 165 beats min-1; in the test with Canis familiaris [7], 155 beats min-1; in the test filed under Canis familiaris [9] it was 160 beats min-1. In addition, the Normal beats in the test with Canis familiaris [1] was 96%; with Canis familiaris [3], 76%; with Canis familiaris [4], 86%. This molecule registered an Activity rating in the test filed under Canis familiaris [2] of 81.
`CC(C)N(CCC(C(N)=O)(c1ccccc1)c1ccccn1)C(C)C` (stereo not drawn) [DISOPYRAMIDE]: the Normal beats in the test on Canis familiaris [1] came to 89%; in the test on Canis familiaris [3], 16%; with Canis familiaris [4], 60%. In the test listed under Canis familiaris [2], this molecule registered an Activity rating of 49.
The corresponding values for `CC1CCCC(C)N1CCC(CN)(c1ccccc1)c1ccccc1` (stereo not drawn) are 100%, 39%, 61% and 50.
The corresponding values for `CC1CCCC(C)N1CCCC(O)(c1ccccc1)c1ccncc1` (stereo not drawn) are 51%, 7%, 11% and 13.
For the molecule `CCC1CCCCN1CCCC(O)(c1ccccc1)c1ccccc1.Cl` (stereo not drawn), the Normal beats in the test with Canis familiaris [1] amounted to 87%; in the test with Canis familiaris [3], 37%; in the test on Canis familiaris [4], 48%. Besides, the Activity rating in the test filed under Canis familiaris [2] worked out at 46.
For `CC1CCCC(C)N1CCCC(O)(c1ccccc1)c1ccccn1.Cl` (stereo not drawn) [PIRMENOL HYDROCHLORIDE], the Heart rate in the test with Canis familiaris [5] amounted to 194 beats min-1; in the test with Canis familiaris [6], 157 beats min-1; in the test on Canis familiaris [7] it was 172 beats min-1; in the test filed under Canis familiaris [9] it was 160 beats min-1. For the same molecule, the Normal beats in the test with Canis familiaris [1] was found to be 94%; in the test with Canis familiaris [3], 59%; in the test with Canis familiaris [4] it was 80%. Moreover, the Duration in the test filed under Canis familiaris [8] was above 2 h. The Activity rating in the test filed under Canis familiaris [2] turned out to be 71.
Consider `CC1CCCC(C)N1CCCC(C#N)(c1ccccc1)c1ccccn1` (stereo not drawn), for which the Heart rate is 154 beats min-1 with Canis familiaris [5], below 160 beats min-1 in the test listed under Canis familiaris [10], 131 beats min-1 in the test with Canis familiaris [6] and 154 beats min-1 with Canis familiaris [7]. Moreover, the Normal beats with Canis familiaris [1] amounted to 100%; in the test with Canis familiaris [3], 97%; in the test with Canis familiaris [4], 50%. For the same molecule, the Duration in the test filed under Canis familiaris [8] is below 0.5 h. Besides, the Activity rating in the test filed under Canis familiaris [2] is 36.
`CC1CCCC(C)N1CCCC(c1ccccc1)c1ccccn1.Cl` (stereo not drawn): the results for the Normal beats in the test with Canis familiaris [1], with Canis familiaris [3] and with Canis familiaris [4] were 62%, 67% and 37%, respectively. The Activity rating in the test listed under Canis familiaris [2] was determined as 47.
In the case of `Cl.OC(CCCN1CCCCC1)(c1ccccc1)c1ccccn1` (stereo not drawn), the Normal beats in the test on Canis familiaris [1] turned out to be 97%; with Canis familiaris [3] it was 8%; with Canis familiaris [4] it was 21%. The molecule further gave an Activity rating in the test listed under Canis familiaris [2] of 17.
The corresponding values for `CC1CCCC(C)N1CCC(C#N)(c1ccccc1)c1ccccc1.Cl` (stereo not drawn) are 91%, 65%, 72% and 70.
In the same order, the values of `CC1CCCC(C)N1CCCC(O)(c1ccccn1)c1ccccn1.Cl` (stereo not drawn) are 90%, 32%, 68% and 53.
For the molecule `Cc1ccccc1C(O)(CCCN1C(C)CCCC1C)c1ccccc1.Cl` (stereo not drawn), the Heart rate in the test on Canis familiaris [5] is 155 beats min-1; in the test filed under Canis familiaris [10] it was below 160 beats min-1; in the test with Canis familiaris [6], 151 beats min-1; with Canis familiaris [7] it was 149 beats min-1. Further, the Normal beats in the test on Canis familiaris [1] is 92%; in the test with Canis familiaris [3], 61%; with Canis familiaris [4], 61%. Moreover, the Duration in the test filed under Canis familiaris [8] is above 2 h. The Activity rating in the test listed under Canis familiaris [2] is listed as 60.
Turning to `CC1CCC(C)N1CCCC(O)(c1ccccc1)c1ccccc1.Cl` (stereo not drawn), the Heart rate in the test on Canis familiaris [5] is listed as 243 beats min-1; in the test listed under Canis familiaris [10], above 200 beats min-1; in the test on Canis familiaris [6] it was 193 beats min-1; in the test on Canis familiaris [7], 218 beats min-1. The Normal beats in the test on Canis familiaris [1] turned out to be 69%; in the test on Canis familiaris [3], 35%; in the test on Canis familiaris [4], 39%. Also, the Duration in the test listed under Canis familiaris [8] was above 2 h. Besides, the Activity rating in the test listed under Canis familiaris [2] is given as 29.
In the case of `CC1CCCC(C)N1CCC(O)(c1ccccc1)c1ccccc1.Cl` (stereo not drawn), the Heart rate is listed as 137 beats min-1 in the test with Canis familiaris [5], 130 beats min-1 in the test on Canis familiaris [6] and 117 beats min-1 with Canis familiaris [7]. Moreover, the Normal beats with Canis familiaris [1] stood at 97%; with Canis familiaris [3], 74%; in the test with Canis familiaris [4] it was 96%. The molecule further showed an Activity rating in the test filed under Canis familiaris [2] of 86.
Take `CC1CCCC(C)N1CCCC(O)(c1ccccc1)c1cccnc1.Cl` (stereo not drawn): the Normal beats in the test with Canis familiaris [1] came out at 43%; in the test with Canis familiaris [3] it was 6%; in the test on Canis familiaris [4], 16%. In the test listed under Canis familiaris [2], this molecule had an Activity rating of 13.
